Test results reported in ChEMBL document CHEMBL5705886, “GSK1070916, a potent Aurora B/C kinase inhibitor with broad antitumor activity in tissue culture cells and human tumor xenograft models” (Mol Cancer Ther, 2009).
Activity calls are given as the source filed them. The calls are words filed in the database; no cut-off is given here.

Key:
[1] = Antiproliferative activity against human RKOE6 cells assessed as inhibition of cell viability measured for 6 to 7 days by cell titer glo assay; format: functional, cell-based
Outline: (§1)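 Cells seeded in recommended growth medium, held overnight at 37°C in 5% CO2, then exposed to serial dilutions of inhibitor for 6–7 d. A time-zero plate was read with CellTiter-Glo at dosing. Luminescent viability read at the end. No-cell wells subtracted as background, data expressed as percent of DMSO control.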

[2] = system: LoVo; test: Antiproliferative activity against human LoVo cells assessed as inhibition of cell viability measured for 6 to 7 days by cell titer glo assay; format: functional, cell-based
Outline: (§2)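 Cells seeded in recommended growth medium, incubated overnight at 37°C in 5% CO2, then exposed to serial dilutions of inhibitor for 6–7 d. A parallel plate was read with CellTiter-Glo at compound addition as a T=0 value. The luminescent viability readout had no-cell background subtracted and was expressed as % of DMSO control.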

[3] = system: HCT-8; test: Antiproliferative activity against human HCT-8 cells assessed as inhibition of cell viability measured for 6 to 7 days by cell titer glo assay; format: functional, cell-based
Outline: (§3)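 Tumor lines plated in recommended growth media, overnight at 37°C, 5% CO2, then given serial dilutions; a T=0 plate read with CellTiter-Glo at dosing. After 6–7 d of exposure, viability read by CellTiter-Glo luminescence. No-cell wells subtracted, data expressed as % of DMSO control.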

[4] = system: T47D; test: Antiproliferative activity against human T47D cells assessed as inhibition of cell viability measured for 6 to 7 days by cell titer glo assay; format: functional, cell-based; outline: as §1
[5] = system: A498; test: Antiproliferative activity against human A498 cells assessed as inhibition of cell viability measured for 6 to 7 days by cell titer glo assay; format: functional, cell-based; outline: as §3
[6] = system: 786-0; test: Antiproliferative activity against human 786-0 cells assessed as inhibition of cell viability measured for 6 to 7 days by cell titer glo assay; format: functional, cell-based; outline: as §3
[7] = system: MIA PaCa-2; test: Antiproliferative activity against human Mia PaCa cells assessed as inhibition of cell viability measured for 6 to 7 days by cell titer glo assay; format: functional, cell-based; outline: as §2
[8] = Antiproliferative activity against human MV-522 cells assessed as inhibition of cell viability measured for 6 to 7 days by cell titer glo assay; format: functional, cell-based; settings: MV522; outline: as §2
[9] = system: Pfeiffer; test: Antiproliferative activity against human Pfeiffer cells assessed as inhibition of cell viability measured for 6 to 7 days by cell titer glo assay; format: functional, cell-based; outline: as §1
[10] = system: SU-DHL-5; test: Antiproliferative activity against human SU-DHL-5 cells assessed as inhibition of cell viability measured for 6 to 7 days by cell titer glo assay; format: functional, cell-based; outline: as §1
[11] = system: SUD4; test: Antiproliferative activity against human SU-DHL-4 cells assessed as inhibition of cell viability measured for 6 to 7 days by cell titer glo assay; format: functional, cell-based; outline: as §1
[12] = system: SU-DHL-6; test: Antiproliferative activity against human SU-DHL-6 cells assessed as inhibition of cell viability measured for 6 to 7 days by cell titer glo assay; format: functional, cell-based; outline: as §1
[13] = system: Toledo; test: Antiproliferative activity against human Toledo cells assessed as inhibition of cell viability measured for 6 to 7 days by cell titer glo assay; format: functional, cell-based; outline: as §1
[14] = Antiproliferative activity against human BCP-1 cells assessed as inhibition of cell viability measured for 6 to 7 days by cell titer glo assay; format: functional, cell-based; outline: as §3
[15] = system: RCK8; test: Antiproliferative activity against human RCK8 cells assessed as inhibition of cell viability measured for 6 to 7 days by cell titer glo assay; format: functional, cell-based; outline: as §1
[16] = system: CA46; test: Antiproliferative activity against human CA46 cells assessed as inhibition of cell viability measured for 6 to 7 days by cell titer glo assay; format: functional, cell-based; outline: as §3
[17] = system: RPMI-6666; test: Antiproliferative activity against human RPMI-6666 cells assessed as inhibition of cell viability measured for 6 to 7 days by cell titer glo assay; format: functional, cell-based; outline: as §1
[18] = system: NALM-6; test: Antiproliferative activity against human NALM-6 cells assessed as inhibition of cell viability measured for 6 to 7 days by cell titer glo assay; format: functional, cell-based; outline: as §2
[19] = Antiproliferative activity against human Karpas-231 cells assessed as inhibition of cell viability measured for 6 to 7 days by cell titer glo assay; format: functional, cell-based; outline: as §2
[20] = Antiproliferative activity against human RCH-ACV cells assessed as inhibition of cell viability measured for 6 to 7 days by cell titer glo assay; format: functional, cell-based; outline: as §1
[21] = system: CESS; test: Antiproliferative activity against human CESS cells assessed as inhibition of cell viability measured for 6 to 7 days by cell titer glo assay; format: functional, cell-based; outline: as §3
[22] = Antiproliferative activity against human PLB-985 cells assessed as inhibition of cell viability measured for 6 to 7 days by cell titer glo assay; format: functional, cell-based; outline: as §1
[23] = system: THP-1; test: Antiproliferative activity against human THP-1 cells assessed as inhibition of cell viability measured for 6 to 7 days by cell titer glo assay; format: functional, cell-based; outline: as §1
[24] = Antiproliferative activity against human F-36P cells assessed as inhibition of cell viability measured for 6 to 7 days by cell titer glo assay; format: functional, cell-based; outline: as §3
[25] = system: NB-4; test: Antiproliferative activity against human NB4 cells assessed as inhibition of cell viability measured for 6 to 7 days by cell titer glo assay; format: functional, cell-based; outline: as §2
[26] = Antiproliferative activity against human BDCM cells assessed as inhibition of cell viability measured for 6 to 7 days by cell titer glo assay; format: functional, cell-based; outline: as §3
[27] = system: EM-2; test: Antiproliferative activity against human EM-2 cells assessed as inhibition of cell viability measured for 6 to 7 days by cell titer glo assay; format: functional, cell-based; outline: as §3
[28] = system: MOLT-4; test: Antiproliferative activity against human MOLT-4 cells assessed as inhibition of cell viability measured for 6 to 7 days by cell titer glo assay; format: functional, cell-based; outline: as §2
[29] = Antiproliferative activity against human SKW-3 cells assessed as inhibition of cell viability measured for 6 to 7 days by cell titer glo assay; format: functional, cell-based; settings: SKW3; outline: as §1
[30] = system: A549; test: Effect on cell cycle distribution in human A549 cells assessed as increase in >4N DNA content at 2 to 5000 nM incubated for 24 to 72 hrs by flow cytometry based analysis; format: functional; settings: dose 2-5000 nM, time 24-72 hrs
[31] = system: COLO 205; test: Induction of apoptosis in human COLO 205 cells assessed as caspase-3 cleavage at 10 nmol/L incubated for 24 hrs by Western blot analysis; format: functional, cell-based
[32] = Toxicity in SCID nude mouse xenografted with human A549 cells assessed as drug tolerance at 25 to 100 mg/kg, ip administered once daily for 5 consecutive days with 2 days off scheduled for 3 cycles measured upto 60 days; format: organism-based; settings: in vivo, 1440 h, dose 25-100 mg/kg, time 60 day
[33] = Toxicity in SCID nude mouse xenografted with human HCT-116 cells assessed as body weight loss at 25 to 100 mg/kg, ip administered once daily for 5 consecutive days with 2 days off scheduled for 3 cycles measured upto 60 days relative to control; format: organism-based; settings: in vivo, 1440 h, dose 25-100 mg/kg, time < 60 day
[34] = Toxicity in SCID nude mouse xenografted with human MCF7 cells assessed as body weight loss at 50 to 100 mg/kg, ip administered once daily for 5 consecutive days with 2 days off scheduled for 3 cycles measured upto 60 days; format: organism-based; settings: in vivo, 1440 h, dose 50-100 mg/kg, time < 60 day
[35] = system: COLO 205; test: Antitumor activity in human COLO 205 cells xenografted in nude mouse assessed as reduction in tumor growth at 25 to 100 mg/kg, ip administered once daily for 5 consecutive days with 2 days off scheduled for 2 cycles measured upto 60 days; settings: dose 25-100 mg/kg, time 60.0 day

CCn1cc(-c2ccnc3[nH]c(-c4cccc(CN(C)C)c4)cc23)c(-c2ccc(NC(=O)N(C)C)cc2)n1 [GSK-1070916]
EC50 [1]: 7 nM
EC50 [2]: 7 nM
EC50 [3]: 38 nM
EC50 [4]: 13 nM
EC50 [5]: 33 nM
EC50 [6]: 57 nM
EC50 [7]: 3 nM
EC50 [8]: 13 nM
EC50 [9]: 4 nM
EC50 [10]: 5 nM
EC50 [11]: 5 nM
EC50 [12]: 6 nM
EC50 [13]: 15 nM
EC50 [14]: 31 nM
EC50 [15]: 38 nM
EC50 [16]: 5 nM
EC50 [17]: 10 nM
EC50 [18]: 2 nM
EC50 [19]: 3 nM
EC50 [20]: 4 nM
EC50 [21]: 5 nM
EC50 [22]: 1 nM
EC50 [23]: 5 nM
EC50 [24]: 10 nM
EC50 [25]: 11 nM
EC50 [26]: 26 nM
EC50 [27]: 4 nM
EC50 [28]: 3 nM
EC50 [29]: 5 nM
Activity [30]: Active
Activity [31]: Active
Activity [32]: Non-Toxic
Activity [33]: < 15%
Activity [34]: Toxic
Activity [35]: inactive
